ChEMBL document CHEMBL1123677, “Structure-activity studies of 5-[[4-(4,5-dihydro-2-oxazolyl) phenoxy]alkyl]-3-methylisoxazoles: inhibitors of picornavirus uncoating” (J Med Chem, 1987)
Values after ≈ are worked out from the molar mass of the structure shown. Active and inactive are the calls of the source. The calls are words filed in the database; no cut-off is given here.

Legend:
rhinovirus A2 [1] = experiment: Antirhinovirus activity was assessed and the maximum testable concentration that causes no apparent effects on the cell monolayers was determined against HRV-2 virus in vitro.; assay type: functional, human rhinovirus type 2
rhinovirus A2 [2] = experiment: Antirhinovirus activity was determined by the ability to inhibit the HRV-2( human rhinovirus type -2) virus by plaque reduction assay in vitro; IA is inactive; assay type: functional, organism-based
How it was run: (§1)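 Plaque reduction assay against human rhinovirus type 2 (HRV-2), following an earlier reported method. The value is the MIC, the minimum inhibitory concentration.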

rhinovirus A2 [3] = experiment: Antiviral activity determined by ability to inhibit the HRV-2( human rhinovirus type -2) virus by plaque reduction assay in vitro; assay type: functional; settings: Rhinovirus A; how it was run: as §1
Human rhinovirus sp. = experiment: Mean of MIC's was determined for the five types of virus like HRV-2, HRV-1A,HRV-22,HRV-41 and HRV-50; assay type: functional
How it was run: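 MIC measured by plaque reduction against HRV-2 first. The value is the mean of the MICs across these five serotypes.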

[4] = tested on: human rhinovirus (15-serotype panel); experiment: Antirhinovirus activity was determined by the ability to inhibit the growth of 80% of a panel of 15 human rhinovirus serotypes
rhinovirus B86 = experiment: Tested for antirhinoviral activity against the rhinovirus serotype 86; assay type: functional; settings: Rhinovirus B
How it was run: (§2)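 Selected compounds were tested across a 15-serotype rhinovirus panel: the five secondary serotypes plus 10 more. An MIC was recorded for each serotype. MIC80, the concentration inhibiting 80% of serotypes tested, was also derived from this panel.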

rhinovirus A21 = experiment: Tested for antirhinoviral activity against the rhinovirus serotype 21; assay type: functional; settings: Rhinovirus A; how it was run: as §2
rhinovirus A41 = experiment: Tested for antirhinoviral activity against the rhinovirus serotype 41; assay type: functional; settings: Rhinovirus A; how it was run: as §2
rhinovirus B14 = experiment: Tested for antirhinoviral activity against the rhinovirus serotype 14; assay type: functional, human rhinovirus type 14; settings: Rhinovirus B; how it was run: as §2
rhinovirus A1B = experiment: Tested for antirhinoviral activity against the rhinovirus serotype 1B; assay type: functional, human rhinovirus type 1b; settings: Rhinovirus A; how it was run: as §2
Human rhinovirus 1A = experiment: Tested for antirhinoviral activity against the rhinovirus serotype 1A; assay type: functional; how it was run: as §2
[5] = Partition coefficient (logP); assay type: physicochemical; settings: octanol/water
rhinovirus A15 = experiment: Tested for antirhinoviral activity against the rhinovirus serotype 15; assay type: functional; settings: Rhinovirus A; how it was run: as §2
rhinovirus A50 = experiment: Tested for antirhinoviral activity against the rhinovirus serotype 50; assay type: functional; settings: Rhinovirus A; how it was run: as §2
rhinovirus A89 = experiment: Tested for antirhinoviral activity against the rhinovirus serotype 89; assay type: functional, human rhinovirus type 89; settings: Rhinovirus A; how it was run: as §2
rhinovirus A2 [6] = experiment: Tested for antirhinoviral activity against the rhinovirus serotype 2; assay type: functional, human rhinovirus type 2; settings: Rhinovirus A; how it was run: as §2
rhinovirus A67 = experiment: Tested for antirhinoviral activity against the rhinovirus serotype 67; assay type: functional; settings: Rhinovirus A; how it was run: as §2
rhinovirus A22 = experiment: Tested for antirhinoviral activity against the rhinovirus serotype 22; assay type: functional; settings: Rhinovirus A; how it was run: as §2
rhinovirus A30 = experiment: Tested for antirhinoviral activity against the rhinovirus serotype 30; assay type: functional; settings: Rhinovirus A; how it was run: as §2
rhinovirus A25 = experiment: Tested for antirhinoviral activity against the rhinovirus serotype 25; assay type: functional; settings: Rhinovirus A; how it was run: as §2
rhinovirus B6 = experiment: Tested for antirhinoviral activity against the rhinovirus serotype 6; assay type: functional; settings: Rhinovirus B; how it was run: as §2

Which results are given for `Cc1cc(CCCCCOc2ccc(C3=NCCO3)cc2C(C)(C)C)on1`?
MTL (rhinovirus A2 [1]): 8.4 µM; MIC (rhinovirus A2 [2]): inactive

With `Cc1cc(CCCCCCOc2ccc(C3=NCCO3)cc2Cl)on1` as the compound, how does the MTL (rhinovirus A2 [1]) read?
The MTL was 8.5 µM.

And the MIC (rhinovirus A2 [3])?
Its MIC is 0.06 µM (≈ 0.0218 µg/mL).

What about the MIC (Human rhinovirus sp.) of the same compound?
Its MIC is 1.4 µM (≈ 0.508 µg/mL).

What about the MIC80 [4] of the same compound?
The MIC80 was 1.2 µM (≈ 0.435 µg/mL).

Which results are given for `Cc1cc(CCCCCOc2ccc(C3=NCCO3)cc2C(F)(F)F)on1`?
MIC (rhinovirus B86): 0.03 µM (≈ 0.0115 µg/mL); MIC (rhinovirus A21): 0.03 µM (≈ 0.0115 µg/mL); MIC (rhinovirus A41): 0.2 µM (≈ 0.0765 µg/mL); MIC (rhinovirus B14): 3 µM (≈ 1.15 µg/mL); MIC (rhinovirus A1B): 0.04 µM (≈ 0.0153 µg/mL); MIC (Human rhinovirus 1A): 0.4 µM (≈ 0.153 µg/mL); logP [5]: 4.38; MIC (rhinovirus A15): 0.2 µM (≈ 0.0765 µg/mL); MIC (rhinovirus A50): 1.1 µM (≈ 0.421 µg/mL); MIC (rhinovirus A89): 0.2 µM (≈ 0.0765 µg/mL); MIC (rhinovirus A2 [6]): 0.03 µM (≈ 0.0115 µg/mL); MTL (rhinovirus A2 [1]): 3.4 µM; MIC (rhinovirus A2 [3]): 0.03 µM (≈ 0.0115 µg/mL); MIC (rhinovirus A67): 0.2 µM (≈ 0.0765 µg/mL); MIC (Human rhinovirus sp.): 0.4 µM (≈ 0.153 µg/mL); MIC (rhinovirus A22): 0.07 µM (≈ 0.0268 µg/mL); MIC (rhinovirus A30): 0.3 µM (≈ 0.115 µg/mL); MIC (rhinovirus A25): 0.2 µM (≈ 0.0765 µg/mL); MIC80 [4]: 1.1 µM (≈ 0.421 µg/mL); MIC (rhinovirus B6): 1.8 µM (≈ 0.688 µg/mL)

Which MTL (rhinovirus A2 [1]) does the source give for `CCC(=O)Nc1cc(C2=NCCO2)ccc1OCCCCCc1cc(C)no1` here?
Its MTL is 16 µM.

And the MIC (rhinovirus A2 [3])?
The MIC was 7.3 µM (≈ 2.81 µg/mL).

For `CCc1cc(C2=NCCO2)ccc1OCCCCCc1cc(C)no1`, which MIC (rhinovirus B86) is on record?
Its MIC is 1.9 µM (≈ 0.651 µg/mL).

And the MIC (rhinovirus A21)?
Its MIC is 0.04 µM (≈ 0.0137 µg/mL).

And the MIC (rhinovirus A41)?
Its MIC is 6.7 µM (≈ 2.29 µg/mL).

What about the MIC (rhinovirus B14) of the same compound?
The MIC was 1.1 µM (≈ 0.377 µg/mL).

And the MIC (rhinovirus A1B)?
The MIC was 0.09 µM (≈ 0.0308 µg/mL).

And the MIC (Human rhinovirus 1A)?
The MIC was 2 µM (≈ 0.685 µg/mL).

What about the logP [5] of the same compound?
The logP was 4.71.

What about the MIC (rhinovirus A15) of the same compound?
The MIC was 0.4 µM (≈ 0.137 µg/mL).

What about the MIC (rhinovirus A50) of the same compound?
Its MIC is 0.1 µM (≈ 0.0342 µg/mL).

And the MIC (rhinovirus A89)?
Its MIC is 0.07 µM (≈ 0.024 µg/mL).

What about the MIC (rhinovirus A2 [6]) of the same compound?
Its MIC is 0.06 µM (≈ 0.0205 µg/mL).

And the MTL (rhinovirus A2 [1])?
The MTL was 9.1 µM.

And the MIC (rhinovirus A2 [3])?
The MIC was 0.06 µM (≈ 0.0205 µg/mL).

What about the MIC (rhinovirus A67) of the same compound?
The MIC was 0.3 µM (≈ 0.103 µg/mL).

And the MIC (Human rhinovirus sp.)?
Its MIC is 1.8 µM (≈ 0.616 µg/mL).

What about the MIC (rhinovirus A22) of the same compound?
Its MIC is 0.1 µM (≈ 0.0342 µg/mL).

What about the MIC (rhinovirus A30) of the same compound?
The MIC was 0.1 µM (≈ 0.0342 µg/mL).

What about the MIC (rhinovirus A25) of the same compound?
Its MIC is 4 µM (≈ 1.37 µg/mL).

What about the MIC80 [4] of the same compound?
The MIC80 was 2 µM (≈ 0.685 µg/mL).

And the MIC (rhinovirus B6)?
The MIC was 3.2 µM (≈ 1.1 µg/mL).

Which results are given for `Cc1cc(CCCCCOc2ccc(C3=NCCO3)c(Cl)c2)on1`?
MTL (rhinovirus A2 [1]): 25 µM; MIC (rhinovirus A2 [3]): 0.4 µM (≈ 0.14 µg/mL); MIC (Human rhinovirus sp.): 6.5 µM (≈ 2.27 µg/mL); MIC80 [4]: 7 µM (≈ 2.44 µg/mL)

Which results are given for `Cc1cc(CCCCCCCOc2ccc(C3=NCCO3)cc2Cl)on1`?
MTL (rhinovirus A2 [1]): 17 µM; MIC (rhinovirus A2 [3]): 0.1 µM (≈ 0.0377 µg/mL); MIC (Human rhinovirus sp.): 2.3 µM (≈ 0.867 µg/mL); MIC80 [4]: 2.8 µM (≈ 1.06 µg/mL)

Which MTL (rhinovirus A2 [1]) does the source give for `Cc1cc(CCCCCCCOc2ccc(C3=NCCO3)cc2)on1` [DISOXARIL] here?
Its MTL is 18 µM.

What about the MIC (rhinovirus A2 [3]) of the same compound?
The MIC was 3.5 µM (≈ 1.2 µg/mL).

What about the MIC (Human rhinovirus sp.) of the same compound?
Its MIC is over 18 µM.

With `C=CCc1cc(C2=NCCO2)ccc1OCCCCCc1cc(C)no1` as the compound, how does the MIC (rhinovirus B86) read?
The MIC was 2.1 µM (≈ 0.744 µg/mL).

And the MIC (rhinovirus A21)?
The MIC was 0.4 µM (≈ 0.142 µg/mL).

And the MIC (rhinovirus A41)?
Its MIC is 3.4 µM (≈ 1.21 µg/mL).

What about the MIC (rhinovirus B14) of the same compound?
Its MIC is 3.4 µM (≈ 1.21 µg/mL).

And the MIC (rhinovirus A1B)?
Its MIC is 0.1 µM (≈ 0.0354 µg/mL).

And the MIC (Human rhinovirus 1A)?
The MIC was 1.4 µM (≈ 0.496 µg/mL).

And the logP [5]?
Its logP is 4.93.

What about the MIC (rhinovirus A15) of the same compound?
Its MIC is 1.6 µM (≈ 0.567 µg/mL).

What about the MIC (rhinovirus A50) of the same compound?
Its MIC is 0.4 µM (≈ 0.142 µg/mL).

What about the MIC (rhinovirus A89) of the same compound?
The MIC was 0.6 µM (≈ 0.213 µg/mL).

What about the MIC (rhinovirus A2 [6]) of the same compound?
The MIC was 0.08 µM (≈ 0.0284 µg/mL).

And the MTL (rhinovirus A2 [1])?
The MTL was 8.8 µM.

What about the MIC (rhinovirus A2 [3]) of the same compound?
Its MIC is 0.08 µM (≈ 0.0284 µg/mL).

What about the MIC (rhinovirus A67) of the same compound?
Its MIC is 1.1 µM (≈ 0.39 µg/mL).

What about the MIC (Human rhinovirus sp.) of the same compound?
Its MIC is 1.1 µM (≈ 0.39 µg/mL).

What about the MIC (rhinovirus A22) of the same compound?
The MIC was 0.5 µM (≈ 0.177 µg/mL).

What about the MIC (rhinovirus A30) of the same compound?
Its MIC is 0.8 µM (≈ 0.284 µg/mL).

And the MIC (rhinovirus A25)?
Its MIC is 3.4 µM (≈ 1.21 µg/mL).

And the MIC80 [4]?
Its MIC80 is 2.1 µM (≈ 0.744 µg/mL).

What about the MIC (rhinovirus B6) of the same compound?
The MIC was 1.7 µM (≈ 0.603 µg/mL).

With `Cc1cc(CCCCCOc2ccc(C3=NCCO3)cc2N(C)C)on1` as the compound, how does the MTL (rhinovirus A2 [1]) read?
The MTL was 17 µM.

What about the MIC (rhinovirus A2 [3]) of the same compound?
The MIC was 0.2 µM (≈ 0.0715 µg/mL).

And the MIC (Human rhinovirus sp.)?
Its MIC is over 17 µM.

With `Cc1cc(CCCCCOc2ccc(C3=NCCO3)c(C)c2)on1` as the compound, how does the MTL (rhinovirus A2 [1]) read?
Its MTL is 19 µM.

What about the MIC (rhinovirus A2 [3]) of the same compound?
The MIC was 0.41 µM (≈ 0.135 µg/mL).

What about the MIC (Human rhinovirus sp.) of the same compound?
Its MIC is over 18 µM.

What about the MIC80 [4] of the same compound?
The MIC80 was 15 µM (≈ 4.93 µg/mL).

What does the source list for `Cc1cc(CCCCCOc2ccc(C3=NCCO3)cc2C=O)on1`?
MTL (rhinovirus A2 [1]): 2.3 µM; MIC (rhinovirus A2 [3]): 1.4 µM (≈ 0.479 µg/mL); MIC (Human rhinovirus sp.): > 2.3 µM

Which MTL (rhinovirus A2 [1]) does the source give for `Cc1cc(CCCCCOc2ccc(C3=NCCO3)cc2CO)on1` here?
Its MTL is 9 µM.

What about the MIC (rhinovirus A2 [3]) of the same compound?
Its MIC is 7.1 µM (≈ 2.45 µg/mL).
